# Measurements as given in publication PMC7689742 (Clinical Pharmacology and Therapeutics, 2020).
# “And” between values parts separate entries of the source, which are not always exact repeats. Equal entries are not always repeated. Where two headings read alike, the source gives them in different places.
# How the values were obtained:
# [1] = 1:1 complex with HP‐β‐CD; cited from earlier work
# [2] = GastroPlus human model; settings: for clearance: both, human, plasma, oral
# [3] = Pharmacokinetic study in pentagastrin‐pretreated dogs with or without HP‐β‐CD; format: in vivo, dog; settings: for AUC 0‐∞ / Fenebrutinib recovered in feces / Cmax / Tmax: 100 mg tablets; for Cmax / Tmax: male, beagle, dog, plasma, po, 100 mg
# How it was run: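 Fasted male beagles got intramuscular pentagastrin at 6 µg/kg about 30 min before dosing. They then had oral gavage of pH 2 water (control) or HP-β-CD in pH 2 water (0.8, 2 or 8 g total), each plus water to 250 mL, followed by two 50 mg tablets (n = 4/group). Plasma was sampled 5 min–24 h and assayed by LC-MS/MS (LLOQ 1.02 ng/mL). Cumulative fecal recovery was measured. Groups were compared by one-way ANOVA with Bonferroni's test.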
# [4] = Determination of the binding constant; format: physicochemical; settings: for k complex (M^−1) / k complex: 1:1 complex with HP‐β‐CD, source Internal data
# [5] = Physiochemical properties used for fenebrutinib
# [6] = Determination of the binding constant; format: physicochemical; settings: aqueous, 48 hours, ambient
# How it was run: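 Excess test compound was added to sealed glass vials of aqueous α-cyclodextrin or HP-β-CD at several concentrations. Vials were shaken 48 h at ambient conditions to equilibrate, then centrifuge-filtered to remove solids. Dissolved compound was quantified by HPLC with diode array detection. k_complex = [complex]/([intrinsic solubility]·[free cyclodextrin]).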
# [7] = test system: MDCK cell monolayer; assay: Permeability across an MDCK cell monolayer; format: in vitro ADME, canine; settings: HP‐β‐CD:fenebrutinib molar ratio 1.56 (266 mg HP‐β‐CD)
# How it was run: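 MDCK cells with canine Mdr1 knocked out by CRISPR-Cas9 were grown 5 days on 1 µm pore polyester inserts. Monolayers were equilibrated 20 min at 37°C in HBSS with 10 mM Hepes, pH 7.4. Donor held 20 µM test compound, 50 µM lucifer yellow and 0–20% w/v HP-β-CD. Apical-to-basolateral receivers were sampled at 30, 60 and 90 min. Quantitation was by LC-MS/MS; Papp = (dQ/dt)/(A·C0).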
# [8] = Itraconazole clinical DDI study, fenebrutinib PK in healthy subjects; format: in vivo, human
# How it was run: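 Single oral 100 mg test-compound dose on Day 1; after a 3-day washout, inhibitor 200 mg oral solution once daily Days 4–9, with co-dosed 100 mg test compound Day 10 and one more inhibitor dose Day 11. Overnight fast, 240 mL water, food withheld 4 h post-dose. Plasma sampled predose to 48 h on Days 1 and 10. Mixed-model least-squares means, 90% CI of difference.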
# [9] = GastroPlus dog model
# [10] = two‐compartment model fit to control group
# [11] = both, human, plasma, po, 100 mg
# [12] = dog model, from intravenous PK data
compound,measurement,setting,value
Cc1cc(NS(=O)(=O)c2ccc(N)cc2)no1 [Sulfamethoxazole],k complex,[1],360 M⁻¹
CC/C(=C(/CC)c1ccc(O)cc1)c1ccc(O)cc1 [Diethylstilbestrol],k complex (M^−1),[1],"59,200 M^−1"
C[C@H]1CN(C2COC2)CCN1c1ccc(Nc2cc(-c3ccnc(N4CCn5c(cc6c5CC(C)(C)C6)C4=O)c3CO)cn(C)c2=O)nc1 [Fenebrutinib],clearance,[2],19.2 mL/min/kg
same,clearance,[2]; 100 mg,35 mL/min/kg
same,reduction of systemic clearance in the presence of itraconazole,[2]; residual method on elimination phases,approximately 45%
same,transfer rate constant from the central to peripheral compartment,[2]; [10],0.5 h⁻¹
same,transfer rate constant from the peripheral to central compartment,[2]; [10],0.19 h⁻¹
same,AUC 0‐∞,[3]; HP‐β‐CD 0 g,28.9 ± 6.98 µg/h/mL
same,Fenebrutinib recovered in feces,[3]; HP‐β‐CD 0 g,3.48 ± 0.681 mg
same,AUC 0‐∞,[3]; HP‐β‐CD 0.8 g,17.4 ± 6.92 µg/h/mL
same,Fenebrutinib recovered in feces,[3]; HP‐β‐CD 0.8 g,11.2 ± 2.39 mg
same,AUC 0‐∞,[3]; HP‐β‐CD 2 g,8.38 ± 1.94 µg/h/mL
same,Fenebrutinib recovered in feces,[3]; HP‐β‐CD 2 g,15.6 ± 8.99 mg
same,AUC 0‐∞,[3]; HP‐β‐CD 8 g,4.46 ± 2.07 µg/h/mL
same,Fenebrutinib recovered in feces,[3]; HP‐β‐CD 8 g,22.7 ± 7.76 mg
same,increase of recovery in feces vs control,[3]; HP‐β‐CD 0.8 g,~3 fold
same,AUC decrease vs control,[3]; HP‐β‐CD 2 g,~3.5 fold
same,Cmax decrease vs control,[3]; HP‐β‐CD 2 g,~3.5 fold
same,increase of recovery in feces vs control,[3]; HP‐β‐CD 2 g,~4.5 fold
same,AUC decrease vs control,[3]; HP‐β‐CD 8 g,about 7 fold
same,increase of recovery in feces vs control,[3]; HP‐β‐CD 8 g,about 6.5 fold
same,Cmax,[3]; HP‐β‐CD 0 g,3940 ± 225 ng/mL
same,Cmax,[3]; HP‐β‐CD 0.8 g,2090 ± 243 ng/mL
same,Cmax,[3]; HP‐β‐CD 2 g,1110 ± 142 ng/mL
same,Cmax,[3]; HP‐β‐CD 8 g,447 ± 204 ng/mL
same,Tmax,[3]; HP‐β‐CD 0 g,0.875 ± 0.25 h
same,Tmax,[3]; HP‐β‐CD 0.8 g,1.38 ± 1.11 h
same,Tmax,[3]; HP‐β‐CD 2 g,2 ± 1.15 h
same,Tmax,[3]; HP‐β‐CD 8 g,3 h
same,k complex (M^−1),[4],"200,000 M^−1"
same,k complex with HP‐β‐CD,"[4]; aqueous, 48 hours, ambient",2 × 10^5 M^−1 and ~ 2 × 10^5 M^−1
same,particle size distribution median diameter (D50),[5],12 µm
same,solubility,[5]; pH 2.3,36000 µg/mL
same,solubility,"[5]; pH 6.5, fassif",9 µg/mL
same,solubility,"[5]; pH 7.8, aqueous buffer",0.1 µg/mL
same,k complex with α‐CD,[6],"4,000 M^−1"
same,reduction in P app,[7],~2 fold
same,AUC0–24h,"[8]; 100 mg fenebrutinib oral alone, healthy subjects",1.11 ± 0.359 µg/h/mL
same,AUC0–24h,[8]; 100 mg fenebrutinib with 200 mg itraconazole oral solution (steady state),2.45 ± 0.588 µg/h/mL
same,Cmax,[8]; [11],221 ± 82.5 ng/mL
same,Tmax,[8]; [11],1.56 ± 0.629 h
same,half-life,[8]; [11],8.26 ± 2.33 h
same,transfer rate constant from the central to peripheral compartment,[9]; [12],0.08 h⁻¹
same,transfer rate constant from the peripheral to central compartment,[9]; [12],0.2 h⁻¹
same,clearance,"[9]; dog, plasma, iv",6 mL/min/kg
Cc1nnc2n1-c1ccc(Cl)cc1C(c1ccccc1Cl)=NC2 [Triazolam],k complex,[1],200 M⁻¹
C[C@]12C=CC(=O)C=C1CC[C@@H]1[C@@H]2[C@@H](O)C[C@@]2(C)[C@H]1CC[C@]2(O)C(=O)CO [Prednisolone],k complex,[1],958 M⁻¹
Cc1ccc(-c2cc(C(F)(F)F)nn2-c2ccc(S(N)(=O)=O)cc2)cc1 [Celecoxib],k complex (M^−1),[4],"3,000 M^−1"
CS(=O)(=O)c1ccc(C2=C(c3ccccc3)C(=O)OC2)cc1 [Rofecoxib],k complex,[4],190 M⁻¹
COc1ccc2cc([C@H](C)C(=O)O)ccc2c1 [Naproxen],k complex,[1],780 M⁻¹
Nc1ccc(S(=O)(=O)Nc2nccs2)cc1 [Sulfathiazole],k complex,[4],450 M⁻¹
Clc1ccc(COC(Cn2ccnc2)c2ccc(Cl)cc2Cl)cc1 (stereo not drawn) [Econazole],k complex,[1],180 M⁻¹
CN1C(=O)CN=C(c2ccccc2F)c2cc([N+](=O)[O-])ccc21 [Flunitrazepam],k complex (M^−1),[1],"1,100 M^−1"
C[C@H]1O[C@@H](O[C@H]2[C@@H](O)C[C@H](O[C@H]3[C@@H](O)C[C@H](O[C@H]4CC[C@@]5(C)[C@H](CC[C@@H]6[C@@H]5C[C@@H](O)[C@]5(C)[C@@H](C7=CC(=O)OC7)CC[C@]65O)C4)O[C@@H]3C)O[C@@H]2C)C[C@H](O)[C@@H]1O [Digoxin],k complex (M^−1),[1],"6,800 M^−1"
CCn1cc(C(=O)O)c(=O)c2cc(F)c(N3CCNCC3)cc21 [Norfloxacin],k complex,[4],5 M⁻¹
C[C@]12CC[C@@H]3c4ccc(O)cc4CC[C@H]3[C@@H]1CC[C@@H]2O [Estradiol],k complex (M^−1),[1],"38,600 M^−1"
Cc1nnc2n1-c1ccc(Cl)cc1C(c1ccccc1)=NC2 [Alprazolam],k complex,[1],250 M⁻¹
Clc1ccc(COC(Cn2ccnc2)c2ccc(Cl)cc2Cl)c(Cl)c1 (stereo not drawn) [Miconazole],k complex,[1],260 M⁻¹
CN1C(=O)CN=C(c2ccccc2)c2cc(Cl)ccc21 [Diazepam],k complex,[1],184 M⁻¹
CC[C@@]1(O)C(=O)OCc2c1cc1n(c2=O)Cc2cc3ccccc3nc2-1 [Camptothecin],k complex,[1],184 M⁻¹
O=C(O)c1cc(-c2ccc(F)cc2F)ccc1O [Diflunisal],k complex (M^−1),[4],"1,600 M^−1"
CC(=O)Nc1nnc(S(N)(=O)=O)s1 [Acetazolamide],k complex,[1],85 M⁻¹
C[C@]12CCC(=O)C=C1CC[C@@H]1[C@@H]2[C@@H](O)C[C@@]2(C)[C@H]1CC[C@]2(O)C(=O)CO [Hydrocortisone],k complex (M^−1),[1],"1,900 M^−1"
